Experimental data: article PMC5532717 (ACS Central Science, 2017)

Legend:
Type in all cases: biochemical
[1] = biological target: T1, human β-glucosidase GBA1 (Homo sapiens, UniProt P04062, R534H); test: In vitro apparent IC50, recombinant GBA1
T1 sequence (P04062 40-536 R534H): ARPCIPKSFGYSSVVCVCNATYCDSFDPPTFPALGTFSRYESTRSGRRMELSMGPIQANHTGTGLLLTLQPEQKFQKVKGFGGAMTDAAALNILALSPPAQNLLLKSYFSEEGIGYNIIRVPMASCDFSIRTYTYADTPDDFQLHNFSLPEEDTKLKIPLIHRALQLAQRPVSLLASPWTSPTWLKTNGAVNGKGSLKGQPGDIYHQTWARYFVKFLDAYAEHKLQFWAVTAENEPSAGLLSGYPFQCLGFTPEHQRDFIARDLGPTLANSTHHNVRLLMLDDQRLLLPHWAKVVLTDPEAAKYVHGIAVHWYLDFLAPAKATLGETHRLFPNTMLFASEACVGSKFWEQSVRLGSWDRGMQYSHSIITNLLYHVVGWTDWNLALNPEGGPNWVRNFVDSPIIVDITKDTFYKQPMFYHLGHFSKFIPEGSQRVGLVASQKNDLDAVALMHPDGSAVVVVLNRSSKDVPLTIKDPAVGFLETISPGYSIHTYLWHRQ
Method in brief: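 Recombinant human GBA1 (Cerezyme) preincubated with a range of test compound concentrations for 30 min at 37 °C, then added to 4-MU-Glc substrate mixture to measure residual activity. Reaction quenched with 1 M NaOH–glycine (pH 10.3); 4-MU fluorescence read at λEX 366 / λEM 445 nm. Apparent IC50 is the mean of three technical replicates.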

[2] = biological target: T2, GANAB (Mus musculus, UniProt Q8BHN3); test: Competitive ABPP against probe 13 in mouse gastrointestinal lysate; settings: mouse intestine lysate, 1 h at 37 °C
T2 sequence (Q8BHN3 33-944): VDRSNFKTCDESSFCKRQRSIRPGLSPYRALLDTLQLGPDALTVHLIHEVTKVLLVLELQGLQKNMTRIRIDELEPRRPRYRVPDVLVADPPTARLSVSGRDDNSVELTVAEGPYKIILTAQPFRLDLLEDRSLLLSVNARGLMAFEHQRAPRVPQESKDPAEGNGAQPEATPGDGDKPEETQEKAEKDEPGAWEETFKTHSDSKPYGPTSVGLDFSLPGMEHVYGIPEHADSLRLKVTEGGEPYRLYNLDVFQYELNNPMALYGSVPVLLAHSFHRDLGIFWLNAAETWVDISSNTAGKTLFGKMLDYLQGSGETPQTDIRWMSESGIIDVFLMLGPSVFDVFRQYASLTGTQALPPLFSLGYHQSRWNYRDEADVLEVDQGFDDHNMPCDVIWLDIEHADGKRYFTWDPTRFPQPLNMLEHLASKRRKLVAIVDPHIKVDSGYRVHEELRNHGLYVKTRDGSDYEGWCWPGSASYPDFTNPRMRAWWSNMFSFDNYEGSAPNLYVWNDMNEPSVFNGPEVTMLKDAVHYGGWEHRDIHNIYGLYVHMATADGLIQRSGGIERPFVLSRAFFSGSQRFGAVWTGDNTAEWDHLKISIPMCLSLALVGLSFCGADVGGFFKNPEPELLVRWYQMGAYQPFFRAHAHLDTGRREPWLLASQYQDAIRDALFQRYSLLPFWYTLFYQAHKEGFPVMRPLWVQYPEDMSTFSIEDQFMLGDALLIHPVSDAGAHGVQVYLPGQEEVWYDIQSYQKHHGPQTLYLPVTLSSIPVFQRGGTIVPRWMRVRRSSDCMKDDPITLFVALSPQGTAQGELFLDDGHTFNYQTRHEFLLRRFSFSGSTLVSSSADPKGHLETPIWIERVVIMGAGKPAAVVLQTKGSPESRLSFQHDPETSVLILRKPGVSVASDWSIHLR
T2 sequence (O08795 15-521 partner): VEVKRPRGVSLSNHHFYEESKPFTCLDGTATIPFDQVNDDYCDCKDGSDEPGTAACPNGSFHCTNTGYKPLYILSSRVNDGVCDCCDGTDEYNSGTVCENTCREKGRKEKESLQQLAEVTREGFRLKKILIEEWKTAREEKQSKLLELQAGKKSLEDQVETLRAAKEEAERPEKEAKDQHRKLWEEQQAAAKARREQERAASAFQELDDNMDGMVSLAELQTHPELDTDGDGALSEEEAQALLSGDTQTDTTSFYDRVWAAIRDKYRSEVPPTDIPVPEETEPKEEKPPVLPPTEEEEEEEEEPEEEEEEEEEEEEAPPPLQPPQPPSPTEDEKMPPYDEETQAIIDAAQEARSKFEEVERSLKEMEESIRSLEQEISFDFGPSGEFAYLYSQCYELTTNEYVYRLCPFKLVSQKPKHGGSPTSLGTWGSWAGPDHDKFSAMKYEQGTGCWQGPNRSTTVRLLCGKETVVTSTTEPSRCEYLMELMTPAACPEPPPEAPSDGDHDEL
Method in brief: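 Mixed mouse duodenum, jejunum and ileum homogenates were made in 25 mM potassium phosphate pH 6.5 with protease inhibitors (40 μg protein). Held 5 min on ice in McIlvaine buffer pH 4 or 7. Incubated 1 h at 37 °C with test compound (final 150 to 0.005 μM, plus 0), then probe 13 for 30 min at 37 °C. Boiled in Laemmli buffer, 10% SDS–PAGE, Cy5 fluorescence scan.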

[3] = biological target: GAA (Homo sapiens, UniProt P10253); test: Competitive ABPP against probe 13 in fibroblast lysates, pH 4; settings: pH 4, preincubation 15, 30 or 60 min
Method in brief: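 Human normal dermal fibroblast homogenate (17.6 μg total protein) in 150 mM McIlvaine buffer for 5 min on ice, at pH 4 for GAA and pH 7 for GANAB. Exposed to test compound for 15, 30 or 60 min at 37 °C, then labeled with Cy5 aziridine probe 13 for 30 min at 37 °C. Denatured at 98 °C, 10% SDS–PAGE, Cy5 in-gel fluorescence scan.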

O=S1(=O)O[C@@H]2[C@H](O)[C@@H](O)[C@H](O)[C@@H](CO)[C@@H]2O1 [Compound 5, 1,6-epi-cyclophellitol cyclosulfate]
IC50 [1]: > 100 µM | inhibition of probe 13 labeling of GANAB [2]: inhibited | inhibition of probe 13 labeling of GAA [3]: time dependent inhibition
